{"source": "ChEMBL document CHEMBL1145749", "about": "“Inhibition of human immunodeficiency virus reverse transcriptase by synadenol triphosphate and its E-isomer” (J Med Chem, 2003)", "key": {"Human betaherpesvirus 5 [1]": {"test_system": "Human betaherpesvirus 5", "experiment": "Antiviral selectivity against HCMV virus; Inactive", "format": "functional, organism-based"}, "Human gammaherpesvirus 4 [2]": {"test_system": "Human gammaherpesvirus 4", "experiment": "Antiviral selectivity against […]; Inactive", "format": "functional, organism-based"}, "[3]": {"test_system": "Human immunodeficiency virus 1", "experiment": "Antiviral selectivity against HIV-1 virus; Inactive", "format": "functional, organism-based"}, "Human alphaherpesvirus 3 [4]": {"test_system": "Human alphaherpesvirus 3", "experiment": "Antiviral selectivity against varicella zoster virus; Inactive", "format": "functional, organism-based"}, "[5]": {"experiment": "Ratio of inhibitory activity of compound to that of substrate activity of dATP against RT M184V enzyme was determined", "summary_of_the_method": "(§1)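 Recombinant HIV-1 RT (wild-type, M184V or M184I) was expressed in E. coli JM109 with 1 mM IPTG for 5 h, then purified on Q and SP columns to >90% purity. Assay used MS2 RNA/22A DNA primer in 50 mM Tris-HCl pH 7.8, 6 mM MgCl2, 150 mM KCl and 0.01% Triton X-100. Synthesis was distributive, with [3H]dATP as the only nucleotide, at 37 °C. Timed aliquots were spotted on DE81 and counted by scintillation. Ki came from the abscissa intercept of the Lineweaver–Burk replot. Ratio was Ki over dATP Km.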"}, "[6]": {"experiment": "Ratio of inhibitory activity of compound to that of substrate activity of dATP against RT wt enzyme was determined", "summary_of_the_method": "as §1"}, "[7]": {"experiment": "Ratio of inhibitory activity of compound to that of substrate activity of dATP against RT M184I enzyme was determined", "summary_of_the_method": "as §1"}, "[8]": {"test_system": "Human immunodeficiency virus 1", "experiment": "Antiviral selectivity against HIV-1 virus; Significant activity", "format": "functional, organism-based"}, "[9]": {"test_system": "Nc1ncnc2c1ncn2[C@H]1C[C@H](O)[C@@H](COP(=O)(O)OP(=O)(O)OP(=O)(O)O)O1", "experiment": "Substrate Activity against HIV-1 reverse transcriptase (RT M184V)", "summary_of_the_method": "(§2)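 Purified recombinant HIV-1 RT M184V or M184I was assayed on MS2 RNA/22A primer at 37 °C (pH 7.8 Tris, 6 mM MgCl2, 150 mM KCl, 0.01% Triton X-100) with [3H]dATP as the only nucleotide substrate. Aliquots were taken 4–5 times onto DE81 filters and counted by scintillation. Km was taken from the Lineweaver–Burk plot without inhibitor.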"}, "[10]": {"test_system": "Nc1ncnc2c1ncn2[C@H]1C[C@H](O)[C@@H](COP(=O)(O)OP(=O)(O)OP(=O)(O)O)O1", "experiment": "Substrate Activity against HIV-1 reverse transcriptase (RT M184I)", "summary_of_the_method": "as §2"}, "Human gammaherpesvirus 4 [11]": {"test_system": "Human gammaherpesvirus 4", "experiment": "Antiviral selectivity against EB virus; exhibited wide range selectivity", "format": "functional, organism-based"}, "Human alphaherpesvirus 3 [12]": {"test_system": "Human alphaherpesvirus 3", "experiment": "Antiviral selectivity against varicella zoster virus; exhibited wide range selectivity", "format": "functional, organism-based"}, "[13]": {"test_system": "Human immunodeficiency virus 1", "experiment": "Antiviral selectivity against HIV-1 virus; exhibited wide range selectivity", "format": "functional, organism-based"}, "Human betaherpesvirus 5 [14]": {"test_system": "Human betaherpesvirus 5", "experiment": "Antiviral selectivity against HCMV virus; exhibited wide range selectivity", "format": "functional, organism-based"}}, "note": "Active and inactive are the calls of the source. The calls are words filed in the database; no cut-off is given here."}
{"compound": "Nc1ncnc2c1ncn2/C=C1\\CC1CO", "note": "(stereo not given)", "values": [{"measurement": "IA", "setting": "Human betaherpesvirus 5 [1]", "result": "inactive"}, {"measurement": "IA", "setting": "Human gammaherpesvirus 4 [2]", "result": "inactive"}, {"measurement": "IA", "setting": "[3]", "result": "inactive"}, {"measurement": "IA", "setting": "Human alphaherpesvirus 3 [4]", "result": "inactive"}]}
{"compound": "Nc1ncnc2c1ncn2[C@H]1CC[C@@H](COP(=O)(O)OP(=O)(O)OP(=O)(O)O)O1", "values": [{"measurement": "Ki/Km", "setting": "[5]", "result": 1.3}, {"measurement": "Ki/Km", "setting": "[6]", "result": 1.2}, {"measurement": "Ki/Km", "setting": "[7]", "result": 3.2}]}
{"compound": "Nc1ncnc2c1ncn2/C=C1\\CC1COP(=O)(O)OP(=O)(O)OP(=O)(O)O", "note": "(stereo not given)", "values": [{"measurement": "Ki/Km", "setting": "[5]", "result": 137}, {"measurement": "Ki/Km", "setting": "[6]", "result": 25}, {"measurement": "Ki/Km", "setting": "[7]", "result": 187}]}
{"compound": "COC(=O)C(C)NP(=O)(OCC1C/C1=C\\n1cnc2c(N)ncnc21)Oc1ccccc1", "note": "(stereo not given)", "values": [{"measurement": "Anti-HIV activity", "setting": "[8]", "result": "Significant activity"}]}
{"compound": "Human immunodeficiency virus type 1 reverse transcriptase (Human immunodeficiency virus 1), Q72547 M184V", "values": [{"measurement": "Km", "setting": "[9]", "result": 0.38, "unit": "µM"}]}
{"compound": "Human immunodeficiency virus type 1 reverse transcriptase (Human immunodeficiency virus 1), Q72547 M184I", "values": [{"measurement": "Km", "setting": "[10]", "result": 0.38, "unit": "µM"}]}
{"compound": "Nc1ncnc2c1ncn2/C=C1/CC1COP(=O)(O)OP(=O)(O)OP(=O)(O)O", "note": "(stereo not given)", "values": [{"measurement": "Ki/Km", "setting": "[5]", "result": 4.5}, {"measurement": "Ki/Km", "setting": "[6]", "result": 0.8}, {"measurement": "Ki/Km", "setting": "[7]", "result": 6.3}]}
{"compound": "Nc1ncnc2c1ncn2/C=C1/CC1CO", "note": "(stereo not given)", "values": [{"measurement": "Antiviral selectivity", "setting": "Human gammaherpesvirus 4 [11]", "result": "exhibited wide range selectivity"}, {"measurement": "Antiviral selectivity", "setting": "Human alphaherpesvirus 3 [12]", "result": "exhibited wide range selectivity"}, {"measurement": "Antiviral selectivity", "setting": "[13]", "result": "exhibited wide range selectivity"}, {"measurement": "Antiviral selectivity", "setting": "Human betaherpesvirus 5 [14]", "result": "exhibited wide range selectivity"}]}
